Test results from ChEMBL document CHEMBL4270618, “Synthesis and biological evaluation of a library of hybrid derivatives as inhibitors of influenza virus PA-PB1 interaction” (Eur J Med Chem, 2018).
pEC50, pIC50: −log10 of the molar value.

What was measured:
[1] = Cytotoxicity against MDCK cells assessed as decrease in cell viability after 48 hrs by MTT assay; assay type: cell-based, Canis lupus familiaris; details: dog
In short: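 MDCK at 5×10^3 cells/well with 2-fold serial dilutions from 250 µM, or DMSO, for 48 h. MTT (5 mg/mL stock in PBS) added for 4 h at 37 °C, then solubilising solution for 3 h at 37 °C. Absorbance read at 620 nm against DMSO = 100%. CC50 as mean ± SD, ≥3 experiments in duplicate.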

[2] = Cytotoxicity against HEK293T cells assessed as decrease in cell viability after 24 hrs by MTT assay; assay type: cell-based, HEK-293T; details: human
In short: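 HEK 293T at 2×10^4 cells/well with 2-fold serial dilutions from 250 µM, or DMSO, for 24 h. MTT (5 mg/mL stock in PBS) added for 4 h at 37 °C, then solubilised for 3 h at 37 °C. Absorbance read at 620 nm, DMSO wells = 100% viability. CC50 as mean ± SD, ≥3 independent experiments in duplicate.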

[3] = target: PA/PB1 (Influenza A virus (A/Puerto Rico/8/1934(H1N1)), UniProt P03431+P03433); experiment: Inhibition of Influenza A virus A/PR/8/34 (H1N1) PA-PB1 interaction expressed in HEK293T cells assessed as decrease in RNA polymerase activity incubated for 24 hrs by minireplicon based luciferase reporter gene assay; assay type: cell-based
In short: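 HEK 293T (2×10^5/well) transfected 24 h after seeding, by calcium phosphate, with PR8 PB1, PB2, PA and NP plasmids (100 ng each), a PolI firefly-luciferase minireplicon (50 ng) and SV40-Renilla (50 ng) for normalisation. Compound or DMSO present during transfection; medium renewed at 4 h with compound. Dual luciferase read at 24 h. EC50 as mean ± SD, ≥3 experiments in duplicate.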

[4] = target: PA/PB1 (Influenza A virus (A/Puerto Rico/8/1934(H1N1)), UniProt P03431+P03433); experiment: Inhibition of Influenza A virus A/PR/8/34 (H1N1) 6His-tagged PA (239 to 716 residues)/GST-tagged PB1 (1 to 25 residues) interaction expressed in Escherichia coli incubated overnight by ELISA
In short: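 Wells coated with 400 ng E. coli-expressed 6His-PA(239–716) for 3 h at 37 °C, then blocked with 2% BSA/PBS for 1 h. 200 ng GST-PB1(1–25), or GST control, in serum-free DMEM added with compound or DMSO, overnight at room temperature. Bound protein detected with HRP-anti-GST and TMB, OD450. DMSO = 100% interaction. IC50 as mean ± SD, ≥3 experiments in duplicate.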

Influenza A virus = experiment: Antiviral activity against Influenza A virus A/PR/8/34 (H1N1) infected in MDCK cells measured after 2 days by plaque reduction assay; assay type: functional, organism-based; details: A/Puerto Rico/8/1934(H1N1), 48 h
In short: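 MDCK monolayers infected with PR8 (H1N1, Cambridge lineage) at 40 PFU/well for 1 h at 37 °C with compound at various concentrations, in DMEM with 1 µg/mL TPCK-trypsin and 0.14% BSA. Overlay of the same medium with 1.2% Avicel plus compound. After 2 days, fixed with 4% formaldehyde, stained with 0.1% toluidine blue, plaques counted. DMSO mean = 100%. EC50 reported as mean ± SD, ≥3 independent experiments in duplicate.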

| Compound | CC50 at 48 h [1] [µM] | CC50 at 24 h [2] [µM] | pEC50 [3] | pIC50 [4] | pEC50 (Influenza A virus) |
| --- | --- | --- | --- | --- | --- |
| Cc1cccc(NC(=O)CSc2nc(-c3ccccc3)cc(-c3ccccc3)c2C#N)c1 | > 250 | > 250 | 4.06 |  |  |
| COC(=O)[C@H](CC(C)C)NC(=O)CSc1nc(-c2ccccc2)cc(-c2ccc(C)cc2)c1C#N | 215 |  |  | 3.83 | 4.01 |
| COC(=O)[C@H](Cc1ccc(O)cc1)NC(=O)CSc1nc(-c2ccccc2)cc(-c2ccc(C)cc2)c1C#N | > 250 |  |  | 4.74 | < 4.00 |
| CC[C@H](C)[C@H](NC(=O)CSc1nc(-c2ccccc2)cc(-c2ccc(C)cc2)c1C#N)C(=O)OC | > 250 | 229 | 4.28 | 4.44 | 4.41 |
| COC(=O)C[C@H](NC(=O)[C@@H](NC(=O)CSc1nc(-c2ccccc2)cc(-c2ccc(C)cc2)c1C#N)C(C)C)C(=O)OC | > 250 | > 250 | 4.23 | 3.84 | 4.31 |
| Cc1ccc(-c2cc(-c3ccccc3)nc(SCC(=O)O)c2C#N)cc1 | > 250 | 218 | 4.37 | 4.25 | 4.19 |
| COC(=O)C[C@H](NC(=O)[C@@H](NC(=O)CSc1nc(-c2ccccc2)cc(-c2ccc(C)cc2)c1C#N)C(C)C)C(=O)N[C@@H](CCSC)C(=O)OC | > 250 |  |  | 4.17 | < 4.00 |
| COC(=O)[C@H](Cc1ccccc1)NC(=O)CSc1nc(-c2ccccc2)cc(-c2ccc(C)cc2)c1C#N | 240 |  |  | < 3.70 | 4.17 |
| COC(=O)[C@H](Cc1cnc[nH]1)NC(=O)CSc1nc(-c2ccccc2)cc(-c2ccc(C)cc2)c1C#N | 152 |  |  | 4.49 | 4.10 |
| Cc1ccc(-c2cc(-c3ccccc3)nc(SCC(=O)N[C@H](C(=O)O)C(C)C)c2C#N)cc1 | > 250 | 250 | 4.11 | 4.12 | 4.30 |
| COC(=O)[C@@H](NC(=O)CSc1nc(-c2ccccc2)cc(-c2ccc(C)cc2)c1C#N)C(C)C | 210 | > 250 | 4.39 | 3.78 | 4.28 |
| COC(=O)CC[C@H](NC(=O)CSc1nc(-c2ccccc2)cc(-c2ccc(C)cc2)c1C#N)C(=O)OC | > 250 |  |  | 3.73 | < 4.00 |
| Cc1ccc(-c2cc(-c3ccccc3)nc(SCC(=O)N[C@H](C(=O)N[C@@H](CC(=O)O)C(=O)O)C(C)C)c2C#N)cc1 | > 250 |  |  | 4.11 | 4.00 |
| Cc1ccc(-c2cc(-c3ccccc3)nc(SCNC(=O)OC(C)(C)C)c2C#N)cc1 | > 250 |  |  | < 3.70 | < 4.00 |
| CSCC[C@H](N)C(=O)N[C@@H](CC(=O)O)C(=O)N[C@H](C(=O)N[C@@H](CC(N)=O)C(=O)N1CCC[C@H]1C(=O)N[C@H](C(=O)N[C@@H](CC(C)C)C(=O)N[C@@H](CC(C)C)C(=O)N[C@@H](Cc1ccccc1)C(=O)N[C@@H](CC(C)C)C(=O)N[C@@H](CCCCN)C(=O)N[C@H](C(=O)N1CCC[C@H]1C(=O)N[C@@H](C)C(=O)N[C@@H](CCC(N)=O)C(=O)N[C@@H](Cc1ccc(O)cc1)C(=O)NCC(=O)N[C@@H](CCCNC(=N)N)C(=O)N[C@@H](CCCCN)C(=O)N[C@@H](CCCCN)C(=O)N[C@@H](CCCNC(=N)N)C(=O)N[C@@H](CCCNC(=N)N)C(=O)N[C@@H](CCC(N)=O)C(=O)N[C@@H](CCCNC(=N)N)C(=O)N[C@@H](CCCNC(=N)N)C(=O)N[C@@H](CCCNC(=N)N)C(=O)N1CCC[C@H]1C(=O)N1CCC[C@H]1C(=O)O)C(C)C)[C@@H](C)O)C(C)C | > 250 | > 250 | 4.81 | 4.50 | 4.30 |
| COC(=O)[C@H](CCCNC(=N)N)NC(=O)CSc1nc(-c2ccccc2)cc(-c2ccc(C)cc2)c1C#N | > 250 |  |  | 4.32 | < 4.00 |
| Cc1ccc(-c2cc(-c3ccccc3)nc(SCC(N)=O)c2C#N)cc1 | > 250 | 218 | 4.19 | 3.99 | 4.39 |
| CCC(CC)O[C@@H]1C=C(C(=O)O)C[C@H](N)[C@H]1NC(C)=O [OSELTAMIVIR CARBOXYLATE] | > 250 | > 250 |  |  | 7.82 |
| NC(=O)c1ncn([C@@H]2O[C@H](CO)[C@@H](O)[C@H]2O)n1 [RIBAVIRIN] | > 250 | > 250 | 4.62 |  |  |
